Consider eleven compounds from ChEMBL document CHEMBL1139172, “Identification, synthesis, and biological evaluation of novel pyrazoles as low molecular weight luteinizing hormone receptor agonists” (Bioorg Med Chem Lett, 2007).

For test [1], the target named is T1, Lutropin-choriogonadotropic hormone receptor (Homo sapiens, UniProt P22888). Put plainly: Agonist activity at human LH receptor expressed in CHO cells assessed as production of cAMP after 60 mins by SPA. Type of test: functional, cell-based.
T1 sequence (P22888 whole entry): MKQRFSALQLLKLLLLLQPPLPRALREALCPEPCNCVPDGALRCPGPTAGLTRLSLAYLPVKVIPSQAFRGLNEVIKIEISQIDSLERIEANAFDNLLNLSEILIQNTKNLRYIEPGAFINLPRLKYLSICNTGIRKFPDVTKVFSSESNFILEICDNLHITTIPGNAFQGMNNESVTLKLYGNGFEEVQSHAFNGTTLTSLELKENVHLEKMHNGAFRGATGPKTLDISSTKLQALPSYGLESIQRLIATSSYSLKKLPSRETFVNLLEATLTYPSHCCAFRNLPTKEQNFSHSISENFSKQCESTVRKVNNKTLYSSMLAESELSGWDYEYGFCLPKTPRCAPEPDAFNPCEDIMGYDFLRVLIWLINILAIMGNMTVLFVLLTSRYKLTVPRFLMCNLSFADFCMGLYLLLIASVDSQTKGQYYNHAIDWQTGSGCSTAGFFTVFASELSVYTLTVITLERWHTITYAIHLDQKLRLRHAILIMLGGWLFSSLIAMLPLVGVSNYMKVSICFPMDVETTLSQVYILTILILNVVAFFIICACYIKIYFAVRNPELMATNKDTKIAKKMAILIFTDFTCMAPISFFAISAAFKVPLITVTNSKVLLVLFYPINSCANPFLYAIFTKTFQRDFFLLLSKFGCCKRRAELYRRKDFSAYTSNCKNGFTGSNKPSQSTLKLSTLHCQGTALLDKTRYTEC
Test [2] addresses T1, Lutropin-choriogonadotropic hormone receptor. Put plainly: Agonist activity at human LH receptor expressed in CHO cells assessed as production of cAMP after 60 mins by SPA relative to luteinizing harmone. The test is classed as functional, cell-based.
A further test relates to Rattus norvegicus. Put plainly: Induction of testosterone in Sprague-Dawley rat at 4 to 32 mg/kg, ip by radioimmunoassay. Type of test: functional, organism-based. The gist of the method: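 Adult Sprague–Dawley rats implanted subcutaneously in the scapular region on day 1 with a 7-day slow-release pellet of 7.5 mg diethylstilbestrol. Two days later, ip injection of 0, 4, 16 or 32 mg/kg; 3 rats per group. Blood taken by retro-orbital plexus 2 h after dosing; serum frozen at -80 °C. Testosterone measured by ELISA (legend says radioimmunoassay), with standard deviations.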

Test [3] addresses Lutropin-choriogonadotropic hormone receptor (Rattus norvegicus) (UniProt P16235). The test can be described thus: Efficacy at LH receptor in Sprague-Dawley rat Leydig cells assessed as production of testosterone after 3 hrs. Type of test: cell-based. The gist of the method:
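Leydig cells from male Sprague–Dawley rats aged 21–40 days. Decapsulated testis digested 15 min at 37 °C, 5% CO2, in phenol red-free DMEM/F12 with 0.1% collagenase. Washed cells plated at 350,000/well in phenol red-free DMEM/F12 with 0.1% BSA and stimulated 3 h. After centrifugation, medium testosterone measured by ELISA. ED50 and efficacy derived.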

Chain of Lutropin-choriogonadotropic hormone receptor (Rattus norvegicus) (P16235 whole entry): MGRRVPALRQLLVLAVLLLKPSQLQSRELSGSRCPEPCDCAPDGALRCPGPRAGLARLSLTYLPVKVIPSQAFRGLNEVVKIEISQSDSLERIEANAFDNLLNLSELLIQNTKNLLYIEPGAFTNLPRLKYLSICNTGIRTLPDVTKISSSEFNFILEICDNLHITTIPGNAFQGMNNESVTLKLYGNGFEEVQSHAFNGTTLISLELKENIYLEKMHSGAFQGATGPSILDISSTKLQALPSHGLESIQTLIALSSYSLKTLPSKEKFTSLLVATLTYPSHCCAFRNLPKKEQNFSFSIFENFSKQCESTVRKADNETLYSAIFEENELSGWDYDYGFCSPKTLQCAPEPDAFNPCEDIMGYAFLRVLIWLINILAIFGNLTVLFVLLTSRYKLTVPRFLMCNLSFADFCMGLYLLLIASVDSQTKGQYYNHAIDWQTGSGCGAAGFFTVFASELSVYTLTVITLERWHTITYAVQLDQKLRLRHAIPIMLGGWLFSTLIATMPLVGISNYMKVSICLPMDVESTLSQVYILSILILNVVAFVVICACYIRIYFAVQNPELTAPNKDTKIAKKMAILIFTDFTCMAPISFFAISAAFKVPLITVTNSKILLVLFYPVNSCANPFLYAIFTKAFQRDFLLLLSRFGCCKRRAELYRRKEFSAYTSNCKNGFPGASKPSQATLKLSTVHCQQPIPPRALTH

Regarding `CC(C)(C)c1ccc(-n2nc(-c3ccncc3)cc2CCCCC(=O)N[C@H](CC(N)=O)Cc2ccc(O)cc2)cc1`, the EC50 (commonly the concentration at which the effect is half-maximal) in test [1] stood at 190 nM. For the same compound, the Activity in test [2] was found to be 66%.

Take `CC(C)(C)c1ccc(-n2nc(-c3ccncc3)cc2NCCCC(=O)N[C@@H](Cc2ccc(O)cc2)C(N)=O)cc1`: the EC50 in test [1] was > 100000 nM.

As for `CC(C)(C)c1ccc(-n2nc(-c3ccccn3)cc2CCCCCC(=O)N[C@H](C(N)=O)c2ccc(O)cc2)cc1`, the EC50 in test [1] amounted to 170 nM. In test [2], the Activity is 78%.

Regarding `CC(C)(C)c1ccc(-n2nc(-c3cc4ccccc4cn3)cc2-c2cccc(C(=O)N[C@@H](Cc3ccc(O)cc3)C(N)=O)c2)cc1`, the EC50 in test [1] was determined as 500 nM. In addition, the Activity in test [2] was 19%.

With `CC(C)(C)c1ccc(-n2nc(-c3ccccn3)cc2CCCCCC(=O)N[C@@H](Cc2cccc(O)c2)C(N)=O)cc1`, in test [1], the EC50 worked out at 150 nM. Also, the Activity in test [2] turned out to be 41%.

Turning to `CC(C)(C)Oc1ccc(C[C@H](NC(=O)CCCCc2cc(-c3cccnc3)nn2-c2ccc(C(C)(C)C)cc2)C(N)=O)cc1`, the EC50 in test [1] is 12100 nM. Also, the Activity in test [2] was determined as 72%.

For the compound `CC(C)(C)c1ccc(-n2nc(-c3cccnc3)cc2CCCCC(=O)N[C@@H](Cc2ccc(O)cc2)C(N)=O)cc1`, the figures for the Activity entry (in the test with Rattus norvegicus; in test [2]) were “Dose-dependent effect” and 70%, respectively. Also, the EC50 in test [1] is 20 nM. The ED50 in test [3] came out at 1.31 µM. Also, the Efficacy in test [3] came out at 78%.

Consider `CC(C)(C)c1ccc(-n2nc(-c3cccnc3)cc2CCCCC(=O)NCCc2ccc(O)cc2)cc1`, for which the EC50 in test [1] amounted to 80 nM. In test [2], the Activity was 45%.

With `CC(C)(C)c1ccc(-n2nc(CCCCC(=O)N[C@@H](Cc3ccc(O)cc3)C(N)=O)cc2-c2ccncc2)cc1`, in test [1], the EC50 stood at 2300 nM.

As to `CC(C)(C)c1ccc(-n2nc(-c3ccncc3)cc2CCCCC(=O)N[C@@H](Cc2ccc(O)cc2)C(N)=O)cc1`, in test [1], the EC50 was found to be 250 nM. The Activity in test [2] was found to be 55%.

On to `CC(C)(C)c1ccc(-n2nc(-c3cccnc3)cc2CCC(=O)N[C@@H](Cc2ccc(O)cc2)C(N)=O)cc1`, for which, in test [1], the EC50 was > 100000 nM.
